Measured values from different studies.
Lines come from different studies, so protocols differ.
Target: Adenosine receptor A1 (ADORA1, Homo sapiens, UniProt P30542)
Sequence (P30542 1-326, as in one of the studies): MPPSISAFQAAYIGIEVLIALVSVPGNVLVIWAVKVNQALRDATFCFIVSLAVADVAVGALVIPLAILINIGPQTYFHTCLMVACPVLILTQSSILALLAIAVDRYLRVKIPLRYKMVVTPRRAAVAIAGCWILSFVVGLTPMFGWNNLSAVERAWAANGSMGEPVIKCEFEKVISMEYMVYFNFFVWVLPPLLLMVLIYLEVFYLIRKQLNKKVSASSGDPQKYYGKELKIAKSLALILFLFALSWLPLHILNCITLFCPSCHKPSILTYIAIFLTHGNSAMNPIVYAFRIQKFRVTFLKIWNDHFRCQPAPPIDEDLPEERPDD

CNC(=O)[C@@]12C[C@@H]1[C@@H](n1cnc3c(NCc4cccc(C#CCCCCc5cn(C67CC8CC(CC(C8)C6)C7)nn5)c4)nc(Cl)nc31)[C@H](O)[C@@H]2O has a Ki of 1720 nM (ligand displacement, radioligand; cell membranes).
The Ki of C=CN1CCCn2c1nc1c2c(=O)n(C)c(=O)n1C is reported as > 10000 nM (ligand displacement, radioligand; cell membranes).
With CNC(=O)[C@@]12C[C@@H]1[C@@H](n1cnc3c(NCc4cn(-c5ccc(C(=O)NCCCF)cc5)nn4)nc(Cl)nc31)[C@H](O)[C@@H]2O the Ki was 1380 nM (ligand displacement, radioligand; cell membranes).
C#CCCCCC(=O)NCCNC(=O)COc1ccc(-c2nc3c([nH]2)c(=O)n(CCC)c(=O)n3CCC)cc1 has a Ki of 107 nM (ligand displacement, radioligand; cell membranes).
O[C@@H]1[C@H](O)CO[C@H]1n1cnc2c(NCc3cccc(Br)c3)ncnc21 gave a Ki of 3300 nM (ligand displacement, radioligand; cell membranes).
OC[C@@]12C[C@@H]1[C@@H](n1cnc3c(NC(C4CCCC4)C4CCCC4)nc(Cl)nc31)[C@H](O)[C@@H]2O gave a Ki of 436 nM (ligand displacement, radioligand).
The Ki of CCNC(=O)[C@H]1O[C@@H](n2cnc3c(N)nc(NN=CC4CCC=CO4)nc32)[C@H](O)[C@@H]1O (some centres unmarked) is reported as 34.6 nM (ligand displacement, radioligand; cell membranes).
With CCCCN1CCCn2c1nc1c2c(=O)n(CCC)c(=O)n1CCC the Ki was 600 nM (ligand displacement, radioligand; cell membranes).
The Ki of COc1cccc(Cn2c(=O)n(CC3CC3)c(=O)c3c2nc2cc(OC)ccn23)c1 is reported as 209 nM (ligand displacement, radioligand; cell membranes).
With CCCC[C@H](NC(=O)[C@H](C)c1c(C)[nH]c2ccc(O)cc12)c1ncc(-c2cc3ccccc3nc2OC)[nH]1 the Ki was 1590 nM (cell-free assay).
C#CCNc1nc(Cl)nc2c1ncn2[C@H]1[C@H](O)[C@H](O)[C@]2(C(=O)NC)C[C@H]12 has a Ki of 400 nM (ligand displacement, radioligand; cell membranes).
